Data: ChEMBL document CHEMBL1148898, “New ring C-seco limonoids from Brazilian Melia azedarach and their cytotoxic activity” (J Nat Prod, 2004)
Activity calls are given as the source filed them. The rule behind the calls is not given here.

What was measured:
[1] = Toxicity in brine shrimp at 100 ug/mL; format: organism-based; conditions: artemia, in vivo; read-out: Activity
[2] = test system: HeLa S3; assay: (§1) Cytotoxicity against human HeLaS3 cells after 72 hrs by WST1 assay; format: functional, cell-based
Outline: (§2)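 HeLa S3 cells seeded at 500 cells/well in minimum essential medium and cultured overnight. Compounds then added at final concentrations of 0.1, 1, 10 and 100 µM and incubated 72 h. WST-1 (Cell Counting Kit) added per manufacturer's protocol, followed by a further 2 h incubation. Absorbance read at 450 nm.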

[3] = as §1; format: functional, cell-based; conditions: HeLa S3, 72 h; outline: as §2

Compound | mortality at 100 ug/mL [1] [%] | Activity [2] | IC50 [3] [µM]
COC(=O)C[C@@H]1[C@]2(C)C3=C(C)[C@H](c4ccoc4)C[C@H]3O[C@@H]2[C@H](OC(C)=O)[C@H]2[C@](C)(C=O)[C@H](O)C[C@H](OC(=O)/C=C/c3ccccc3)[C@]12C | 100 | inactive | 
COC(=O)C[C@@H]1[C@]2(C)C3=C(C)[C@H](c4ccoc4)C[C@H]3O[C@@H]2[C@H](OC(C)=O)[C@H]2[C@](C)(C=O)[C@H](O)C[C@H](OC(=O)c3ccccc3)[C@]12C | 100 | inactive | 
C/C=C(\C)C(=O)O[C@@H]1[C@@H]2OC[C@]3(C)[C@H](OC(C)=O)C[C@H](OC(=O)c4ccccc4)[C@@](C)([C@@H]23)[C@H]2CC(=O)O[C@H]3C[C@@H](c4ccoc4)C(C)=C3[C@]12C [1-O-DEACETYL-1-O-BENZOYLOHCHINOLIDE B] | 100 |  | 33
C/C=C(\C)C(=O)O[C@H]1C[C@@H](OC(C)=O)[C@@]2(C)CO[C@H]3[C@@H](OC(=O)c4ccccc4)[C@@]4(C)C5=C(C)[C@H](c6ccoc6)C[C@@H]5OC(=O)C[C@@H]4[C@]1(C)[C@@H]32 [1-O-DEACETYL-1-O-TIGLOYLOHCHINOLIDE A] | 100 |  | 29.7
C/C=C(\C)C(=O)O[C@@H]1[C@@H]2OC[C@]3(C)[C@H](OC(C)=O)C[C@H](OC(=O)/C(C)=C/C)[C@@](C)([C@@H]23)[C@H]2CC(=O)O[C@H]3C[C@@H](c4ccoc4)C(C)=C3[C@]12C [1-O-DEACETYL-1-O-TIGLOYLOHCHINOLIDE B] | 100 |  | 33.8
CC(=O)O[C@@H]1C[C@H](O)[C@@]2(C)[C@H]3[C@@H](OC[C@]13C)[C@@H](OC(=O)c1ccccc1)[C@@]1(C)C3=C(C)[C@H](c4ccoc4)C[C@@H]3OC(=O)C[C@@H]12 [1-O-DEACETYLOHCHINOLIDE A] | 100 |  | 2.4
C/C=C(\C)C(=O)O[C@@H]1[C@@H]2OC[C@]3(C)[C@H](OC(C)=O)C[C@H](O)[C@@](C)([C@@H]23)[C@H]2CC(=O)O[C@H]3C[C@@H](c4ccoc4)C(C)=C3[C@]12C [1-O-DEACETYLOHCHINOLIDE B] | 100 |  | 0.1
O=c1[nH]cc(F)c(=O)[nH]1 [FLUOROURACIL] |  |  | 5.4
C/C=C(\C)C(=O)O[C@H]1C[C@@H](O)[C@@](C)(C=O)[C@@H]2[C@@H](OC(C)=O)[C@H]3O[C@@H]4C[C@@H](c5ccoc5)C(C)=C4[C@@]3(C)[C@@H](CC(=O)OC)[C@@]12C [OHCHINOLAL] | 100 | inactive | 
CC(=O)O[C@H]1C[C@@H](OC(C)=O)[C@@]2(C)CO[C@H]3[C@@H](OC(=O)c4ccccc4)[C@@]4(C)C5=C(C)[C@H](c6ccoc6)C[C@@H]5OC(=O)C[C@@H]4[C@]1(C)[C@@H]32 [OHCHNOLIDE A] | 100 | inactive | 
C/C=C(\C)C(=O)O[C@@H]1[C@@H]2OC[C@]3(C)[C@H](OC(C)=O)C[C@H](OC(C)=O)[C@@](C)([C@@H]23)[C@H]2CC(=O)O[C@H]3C[C@@H](c4ccoc4)C(C)=C3[C@]12C [OHCHNOLIDE B] | 100 |  | 40.5
